# Screening results (PubChem)
# CSN deneddyl inh – inhibitors of CSN-mediated cullin deneddylation, primary screen, biochemical, fluorescence polarization, uHTS | COP9 signalosome complex subunit 5 (Homo sapiens), Q92905 | Purified CSN, SCF-Nedd8-OG deneddylation | inhibition, % at 12.5 µM | 0.38% of 360,000 active | AID 651999, 2013;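 active means pattern-corrected inhibition above about 35%, with an unprinted fluorescence ratio check between 0.5 and 1.5, limit read from the data, passing the limit was not always enough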;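 further: 0% = enzyme with substrate and 100% = substrate without enzyme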
#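 assay system = purified human Csn5 enzyme expressed in HEK293T cells | amount = 0.24 nM enzyme | buffer or medium = Tris/NaCl/DTT buffer, pH 7.5 | reagent = 10 nM SCFSkp2-Nedd8OG | compound = one concentration, 12.5 µM, 0.25% DMSO | times = 90 min reaction at room temperature | signal = FP | read-out basis = % inhibition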
# Tb MetRS inh – T. brucei MetRS inhibitors, primary screen, biochemical, luminescence. methionyl-tRNA synthetase (Trypanosoma brucei brucei). purified T. brucei MetRS, ATP depletion, Kinase-Glo luminescence. inhibition, % at 11.9 µM. 0.4% of 360,000 active;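 active means inhibition above a per-plate cutoff of the control wells' mean inhibition plus 3 SD, cut at about 5.5% in these data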;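 further: 0% = DMSO wells median and 100% = median of wells with control inhibitor compound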
#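 System: purified T. brucei MetRS enzyme / Detection: Kinase-Glo luciferase luminescence reporting remaining unconsumed ATP / Medium: HEPES buffer with MgCl2, KCl, DTT, spermine, BSA, pyrophosphatase / Replication: singlicate, one well per compound / Evaluation: percent inhibition relative to median high and low control wells / Schedule: 2 h aminoacylation at 25 °C after 15 min preincubation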
# TPT1 inhibitor – Candida albicans TPT1 enzyme inhibitors, primary screen, biochemical, fluorescence polarization; tRNA 2'-phosphotransferase TPT1 (Candida albicans SC5314); inhibition, % at 5 µM; 0.81% of 300,000 active; AID 1962, 2009; recombinant caTPT1, FP RNA substrate dephosphorylation;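 active means inhibition above the mean of all tested compounds plus 3 SD, set per screening campaign, cut at about 24% in these data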;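 further: plate controls were DMSO alone for no effect and ferristatin control at 100 nM for full effect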
# IDE cell activ – human IDE activators in live cells, primary screen, fluorescence polarization, HEK cells, FAbeta-B substrate | Insulin-degrading enzyme (Homo sapiens), P14735 | FAbeta-B cleavage; 0% vehicle, 100% cell-free pure enzyme wells | activation, % at 5.96 µM | 0.073% of 340,000 active | AID 493087, 2011;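 active means activation above the mean of all tested compounds plus 3 SD, set per screening campaign, cut at about 17% in these data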
# IDE cell inh – human IDE inhibitors in live cells, primary screen, fluorescence polarization, HEK cells, FAbetaB substrate; inhibition, % at 5.59 µM; FAbetaB cleavage; 0.41% of 320,000 active; Insulin-degrading enzyme (Homo sapiens), P14735;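 active means percent inhibition above the average of all tested compounds plus 3 SD, set per screening campaign, cut at about 16% in these data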;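 further: IDE supplied by intact live HEK cells; FP after avidin binding of uncleaved biotin substrate so inhibition keeps polarization high; 0% = DMSO wells and 100% = 60 µM reference IDE inhibitor Ii1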
# HNF4A DNA FP – change in binding of human HNF4A to DNA, primary screen, biochemical, fluorescence polarization, FITC-DNA; 1 h; activity change, % at 10 µM; 0.3% of 360,000 active; AID 1224865, 2016; in the data active means activity change above about 30%, passing the limit was not always enough
# TPT1 inh confirm – Candida albicans TPT1 inhibitors, confirmation, biochemical, fluorescence polarization, triplicate. shares compounds with TPT1 inhibitor. recombinant caTPT1, RNase T1 coupled. inhibition, % at 5 µM. 74% of 2,400 active. AID 2149, 2009;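 active means inhibition above the primary screen limit, the mean inhibition of all tested compounds plus 3 SD, cut at about 25% in these data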
# RNase T1 counter – RNase T1 inhibitors, counter-screen for TPT1 inhibitor project, biochemical, fluorescence polarization | shares compounds with TPT1 inhibitor | RNase T1 cleavage, 1536-well | inhibition, % at 5 µM | 83% of 2,400 active | AID 2153, 2009;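 active means inhibition above the solvent-only control well mean plus 3 SD, limit set per screening run, cut at about 23% in these data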;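 further: plate controls were DMSO wells with enzyme for no effect and wells without RNase T1 for full effect; inhibitors block cleavage so intact labeled substrate keeps polarization high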
# The depositor's hits bear a star; / = not tested or not shown. The list is not random: actives were taken first. Their share in the collection is about 1.7%.
SMILES,CSN deneddyl inh,Tb MetRS inh,TPT1 inhibitor,IDE cell activ,IDE cell inh,HNF4A DNA FP,TPT1 inh confirm,RNase T1 counter
CC1CCCCN1S(=O)(=O)c1ccc(S(=O)(=O)N2CCN(C)CC2)cc1 (stereo not given),1,0,1,-2,1,-1,/,/
Cc1ccccc1NC(=O)COC(=O)/C=C/c1cccc(C(F)(F)F)c1,1,0,0,6,-3,2,/,/
CCOc1ccc(CCNC(=O)COC(=O)c2nc(Cl)ccc2Cl)cc1OCC,0,0,-2,-2,2,2,/,/
C/C(=N\Nc1ccc([N+](=O)[O-])cc1)c1ccco1,10,0,48*,-2,-4,25,56*,69*
O=C(O)CCN1C(=O)/C(=C/c2ccc(-c3nc4ccccc4s3)o2)SC1=S,193,0,31*,-4,1,60*,46*,66*
Cc1c(N=N/C(C(=O)Nc2ccccc2)=C(/O)c2ccccc2)c(=O)n(-c2ccccc2)n1C,5,-1,55*,8,4,22,54*,67*
COc1nc(Nc2cccc(F)c2)nc(OC)n1,-1,-1,-1,5,2,0,/,/
Cc1cc(C)cc(OCC(=O)Nc2ccc3c(c2)C(=O)c2ccccc2C3=O)c1,3,-1,-1,0,0,2,/,/
COC(=O)c1csc2c(C(F)(F)F)cc(N3CCN(C(=O)Nc4ccccc4)CC3)nc12,1,-1,-4,-6,8,-1,/,/
CCN(CC)c1ccc2cc(C(=O)NCc3ccc(F)cc3)c(=N)oc2c1,7,0,78*,-6,2,65,109*,109*
O=C(Nc1ccccc1C(=O)NC(Cc1ccccc1)C(=O)NC1CCCCC1)c1ccccc1 (stereo not given),-6,0,1,-3,-2,-2,/,/
CCCCn1c(O)c(N=Nc2ccccn2)c2ccccc21,4,1,0,4,0,4,/,/
Cc1cc(NC(=O)CSc2nnc(C(F)(F)F)n2C)no1,0,0,/,-3,-4,-3,/,/
Cc1c(N2C(=O)/C(=C3/C(=O)N(C)c4ccccc43)SC2=S)c(=O)n(-c2ccccc2)n1C,0,-1,1,3,-2,1,/,/
NC(=O)C1(Nc2ccc(-c3ccc(Br)cc3)cc2)CCCC1,5,1,/,1,/,-3,/,/
Cc1cccc(N=C2NC(=O)/C(=C/c3cccn3C)S2)c1C,16,0,25*,-12,10,24,37*,49*
CN(C(=O)N1CCN(S(=O)(=O)c2ccccc2)CC1)c1ccccc1,9,0,-1,0,1,2,/,/
O=C(COc1cccc(NC(=O)c2cccc([N+](=O)[O-])c2)c1)c1ccc(F)cc1,-2,0,53*,5,-1,1,0,3
Cc1ccccc1C(=O)N1CCN(c2ccc(NC(=O)c3cccnc3Cl)cc2)CC1,8,-1,94*,7,6,4,5,5
CSc1nsc(/C=C/Nc2ccc(C)c(C)c2)c1C#N,14,0,34*,-8,0,97,66*,85*
CN(C)/N=C/C=C1\CC/C(=C\c2ccc(Br)cc2)C1=O,22,0,77*,-4,3,29,55*,66*
